Measurements taken from ChEMBL document CHEMBL3616432, “(+)-Dehydroabietylamine derivatives target triple-negative breast cancer” (Eur J Med Chem, 2015).
Active and inactive are the calls of the source. The calls are words filed in the database; no cut-off is given here.

How the values were obtained:
MDA-MB-231 [1] = experiment: Antiproliferative activity against human triple-negative MDA-MB-231 cells at 52 to 65 uM after 72 hrs by CellTiter-Glo assay; type: functional, cell-based
HEK293 [2] = experiment: Cytotoxicity against HEK293 cells at 52 to 65 uM after 72 hrs by CellTiter-Glo assay; type: cell-based; conditions: human, hek293, 72 h
MCF7 = experiment: Antiproliferative activity against human ER-positive MCF7 cells at 52 to 65 uM after 72 hrs by CellTiter-Glo assay; type: functional, cell-based
Homo sapiens = species: Homo sapiens; experiment: Antiproliferative activity against human ER-positive MA11 cells at 52 to 65 uM after 72 hrs by CellTiter-Glo assay; type: functional
HepG2 [3] = experiment: Cytotoxicity against human HepG2 cells at 52 to 65 uM after 72 hrs by CellTiter-Glo assay; type: cell-based; conditions: hepg2, 72 h
MDA-MB-231 [4] = experiment: Antiproliferative activity against human triple-negative MDA-MB-231 cells at >52.3 uM after 72 hrs by CellTiter-Glo assay; type: functional, cell-based
HEK293 [5] = experiment: Cytotoxicity against HEK293 cells at <= 50 uM after 72 hrs by CellTiter-Glo assay; type: cell-based; conditions: human, hek293, 72 h
MDA-MB-231 [6] = experiment: Antiproliferative activity against human triple-negative MDA-MB-231 cells at 22 uM after 72 hrs by CellTiter-Glo assay; type: functional, cell-based
MDA-MB-231 [7] = experiment: Antiproliferative activity against human triple-negative MDA-MB-231 cells at <= 50 uM after 72 hrs by CellTiter-Glo assay; type: functional, cell-based
HepG2 [8] = experiment: Cytotoxicity against human HepG2 cells at <= 50 uM after 72 hrs by CellTiter-Glo assay; type: cell-based; conditions: hepg2, 72 h
[9] = Half life in mouse plasma; type: ADME, cell-free
How it was run: (§1)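 Compound stability incubated in human or mouse plasma; half-life determined, with known drugs as controls.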

[10] = Half life in human plasma; type: ADME, cell-free; how it was run: as §1
MDA-MB-231 [11] = experiment: Antiproliferative activity against human triple-negative MDA-MB-231 cells after 72 hrs by CellTiter-Glo assay; type: functional, cell-based
[12] = Efflux ratio of permeability from basolateral to apical side over apical to basolateral side in human Caco2 cells; type: ADME, cell-based; conditions: Caco-2
[13] = Apparent permeability from apical to basolateral side in human Caco2 cells; type: ADME, cell-based; conditions: Caco-2
[14] = Permeability of the compound at pH 7.4 by PAMPA assay; type: physicochemical; conditions: read-out: permeability
[15] = Permeability of the compound at pH 7.4 assessed as drug retention by PAMPA assay; type: physicochemical
[16] = Apparent permeability from basolateral to apical side in human Caco2 cells; type: ADME, cell-based; conditions: Caco-2

CC(C)c1ccc2c(c1)CC[C@H]1[C@](C)(CNC(=O)c3ccc(Cl)c([N+](=O)[O-])c3)CCC[C@]21C
Activity (MDA-MB-231 [1]): inactive
Activity (HEK293 [2]): Non-toxic
Activity (MCF7): inactive
Activity (Homo sapiens): inactive
Activity (HepG2 [3]): Non-toxic

CC(C)c1ccc2c(c1)CC[C@H]1[C@](C)(CNS(=O)(=O)c3cc(Cl)cc(Cl)c3O)CCC[C@]21C
Activity (MDA-MB-231 [4]): Active

CC(C)c1ccc2c(c1)CC[C@H]1[C@](C)(CNS(=O)(=O)c3cc(Cl)cc(Cl)c3)CCC[C@]21C
Activity (MDA-MB-231 [4]): Active

CC(C)c1cc2c(c(O)c1O)[C@@]13CCCC(C)(C)[C@@H]1C[C@@H]2OC3=O [CARNOSOL]
Activity (HEK293 [5]): Non-toxic
Activity (MDA-MB-231 [6]): Active
Activity (MDA-MB-231 [7]): Active
Activity (HepG2 [8]): Non-toxic

CC(C)c1ccc2c(c1)CC[C@H]1[C@](C)(CNC(=O)c3ccc(F)cc3)CCC[C@]21C
Activity (MDA-MB-231 [1]): inactive
Activity (HEK293 [2]): Non-toxic
Activity (MCF7): inactive
Activity (Homo sapiens): inactive
Activity (HepG2 [3]): Non-toxic

CC(C)c1ccc2c(c1)CC[C@H]1[C@](C)(CNS(=O)(=O)c3c(F)cccc3F)CCC[C@]21C
Activity (MDA-MB-231 [4]): Active

CC(C)c1ccc2c(c1)CC[C@H]1[C@](C)(CNC(=O)c3ccc(C#N)cc3)CCC[C@]21C
Activity (MDA-MB-231 [1]): inactive
Activity (HEK293 [2]): Non-toxic
Activity (MCF7): inactive
Activity (Homo sapiens): inactive
Activity (HepG2 [3]): Non-toxic

CC(C)c1ccc2c(c1)CC[C@H]1[C@](C)(CNC(=O)c3ccc(C(F)(F)F)cc3)CCC[C@]21C
Activity (MDA-MB-231 [1]): inactive
Activity (HEK293 [2]): Non-toxic
Activity (MCF7): inactive
Activity (Homo sapiens): inactive
Activity (HepG2 [3]): Non-toxic

Cc1csc(C(=O)NC[C@]2(C)CCC[C@]3(C)c4ccc(C(C)C)cc4CC[C@@H]23)c1
Activity (MDA-MB-231 [1]): inactive
Activity (HEK293 [2]): Non-toxic
Activity (MCF7): inactive
Activity (Homo sapiens): inactive
Activity (HepG2 [3]): Non-toxic

CC1CC(OC(=O)C(O)c2ccccc2)CC(C)(C)N1C (stereo unspecified) [EUCATROPINE]
half-life [9]: 1.8 h
half-life [10]: 0.42 h

CC(C)C1=CC2=CC[C@@H]3[C@](C)(CCC[C@@]3(C)C(=O)O)[C@H]2CC1
Activity (MDA-MB-231 [11]): inactive

CC(C)c1ccc2c(c1)CC[C@H]1[C@](C)(CNC(=O)c3c(Cl)cc(Cl)cc3Cl)CCC[C@]21C
Activity (MDA-MB-231 [1]): inactive
Activity (HEK293 [2]): Non-toxic
Activity (MCF7): inactive
Activity (Homo sapiens): inactive
Activity (HepG2 [3]): Non-toxic

COc1ccc(C(=O)NC[C@]2(C)CCC[C@]3(C)c4ccc(C(C)C)cc4CC[C@@H]23)cc1
Activity (MDA-MB-231 [1]): inactive
Activity (HEK293 [2]): Non-toxic
Activity (MCF7): inactive
Activity (Homo sapiens): inactive
Activity (HepG2 [3]): Non-toxic

CC(C)c1ccc2c(c1)CC[C@H]1[C@](C)(CNC(=O)c3cc4ccccc4o3)CCC[C@]21C
Activity (MDA-MB-231 [1]): inactive
Activity (HEK293 [2]): Non-toxic
Activity (MCF7): inactive
Activity (Homo sapiens): inactive
Activity (HepG2 [3]): Non-toxic

CC(C)c1ccc2c(c1)CC[C@H]1[C@](C)(CNS(=O)(=O)c3cccc(Cl)c3Cl)CCC[C@]21C
Activity (MDA-MB-231 [4]): Active

C=C[C@@]1(C)C=C2CC[C@@H]3[C@](C)(CCC[C@@]3(C)C(=O)O)[C@H]2CC1
Activity (MDA-MB-231 [11]): inactive

CC(C)c1ccc2c(c1)CC[C@H]1[C@](C)(CNC(=O)CSc3ccccc3)CCC[C@]21C
Activity (MDA-MB-231 [1]): inactive
Activity (HEK293 [2]): Non-toxic
Activity (MCF7): inactive
Activity (Homo sapiens): inactive
Activity (HepG2 [3]): Non-toxic

CC(C)c1ccc2c(c1)CC[C@H]1[C@](C)(CNS(=O)(=O)c3cccc(F)c3)CCC[C@]21C
Activity (MDA-MB-231 [4]): Active

CC(C)c1ccc2c(c1)CC[C@H]1[C@](C)(CN)CCC[C@]21C
Activity (HEK293 [5]): Non-toxic
Activity (MDA-MB-231 [7]): Active
Activity (HepG2 [8]): Non-toxic

COc1cccc(C(=O)NC[C@]2(C)CCC[C@]3(C)c4ccc(C(C)C)cc4CC[C@@H]23)c1
Activity (MDA-MB-231 [1]): inactive
Activity (HEK293 [2]): Non-toxic
Activity (MCF7): inactive
Activity (Homo sapiens): inactive
Activity (HepG2 [3]): Non-toxic

Cc1ccsc1C(=O)NC[C@]1(C)CCC[C@]2(C)c3ccc(C(C)C)cc3CC[C@@H]12
Activity (MDA-MB-231 [1]): inactive
Activity (HEK293 [2]): Non-toxic
Activity (MCF7): inactive
Activity (Homo sapiens): inactive
Activity (HepG2 [3]): Non-toxic

CC(C)c1ccc2c(c1)CC[C@H]1[C@](C)(CNC(=O)c3ccc(I)cc3)CCC[C@]21C
Activity (MDA-MB-231 [1]): inactive
Activity (HEK293 [2]): Non-toxic
Activity (MCF7): inactive
Activity (Homo sapiens): inactive
Activity (HepG2 [3]): Non-toxic

CC(C)c1ccc2c(c1)CC[C@H]1[C@](C)(CNC(=O)CC3CCCC3)CCC[C@]21C
Activity (MDA-MB-231 [1]): inactive
Activity (HEK293 [2]): Non-toxic
Activity (MCF7): inactive
Activity (Homo sapiens): inactive
Activity (HepG2 [3]): Non-toxic

Cc1nnsc1C(=O)NC[C@]1(C)CCC[C@]2(C)c3ccc(C(C)C)cc3CC[C@@H]12
Activity (MDA-MB-231 [1]): inactive
Activity (HEK293 [2]): Non-toxic
Activity (MCF7): inactive
Activity (Homo sapiens): inactive
Activity (HepG2 [3]): Non-toxic

CC(C)c1ccc2c(c1)CC[C@H]1[C@](C)(CNC(=O)C3CC4C=CC3C4)CCC[C@]21C (stereo partly specified)
Activity (MDA-MB-231 [1]): inactive
Activity (HEK293 [2]): Non-toxic
Activity (MCF7): inactive
Activity (Homo sapiens): inactive
Activity (HepG2 [3]): Non-toxic

CC(C)c1ccc2c(c1)CC[C@H]1[C@](C)(C(=O)O)CCC[C@]21C [DEHYDROABIETIC ACID]
Activity (HEK293 [5]): Non-toxic
Activity (MDA-MB-231 [7]): Active
Activity (HepG2 [8]): Non-toxic

CC(C)c1ccc2c(c1)CC[C@H]1[C@](C)(CNC(=O)c3cccs3)CCC[C@]21C
Activity (MDA-MB-231 [1]): inactive
Activity (HEK293 [2]): Non-toxic
Activity (MCF7): inactive
Activity (Homo sapiens): inactive
Activity (HepG2 [3]): Non-toxic

CC(C)c1ccc2c(c1)CC[C@H]1[C@](C)(CNS(=O)(=O)c3ccc(Cl)c(Cl)c3)CCC[C@]21C
Activity (MDA-MB-231 [4]): Active

CC(C)c1ccc2c(c1)CC[C@H]1[C@](C)(CNS(=O)(=O)c3ccc(F)cc3)CCC[C@]21C
Activity (MDA-MB-231 [4]): Active

NC(=O)N1c2ccccc2C=Cc2ccccc21 [CARBAMAZEPINE]
efflux ratio [12]: 0.6
Papp A→B [13]: 66.7 ×10⁻⁶ cm/s
Papp [14]: 128 ×10⁻⁶ cm/s
permeability [15]: 40.9%
Papp B→A [16]: 42.8 ×10⁻⁶ cm/s

CC(C)c1cc2c(c(O)c1O)[C@@]1(C(=O)O)CCCC(C)(C)[C@@H]1CC2 [CARNOSIC ACID]
Activity (HEK293 [5]): Non-toxic
Activity (MDA-MB-231 [7]): Active
Activity (HepG2 [8]): Non-toxic

CC(C)c1ccc2c(c1)CC[C@H]1[C@](C)(CNC(=O)[C@@H]3C[C@H]3c3ccccc3)CCC[C@]21C
Activity (MDA-MB-231 [1]): inactive
Activity (HEK293 [2]): Non-toxic
Activity (MCF7): inactive
Activity (Homo sapiens): inactive
Activity (HepG2 [3]): Non-toxic

CC(C)c1ccc2c(c1)CC[C@H]1[C@](C)(CNC(=O)N3CCCCC3)CCC[C@]21C
Activity (MDA-MB-231 [1]): inactive
Activity (HEK293 [2]): Non-toxic
Activity (MCF7): inactive
Activity (Homo sapiens): inactive
Activity (HepG2 [3]): Non-toxic

CC(C)c1ccc2c(c1)CC[C@H]1[C@](C)(CNS(=O)(=O)c3c(Cl)cc(Cl)cc3Cl)CCC[C@]21C
Activity (MDA-MB-231 [4]): Active

CC(C)c1ccc2c(c1)CC[C@H]1[C@](C)(CNC(=O)c3ccc(Cl)cc3Cl)CCC[C@]21C
Activity (MDA-MB-231 [1]): inactive
Activity (HEK293 [2]): Non-toxic
Activity (MCF7): inactive
Activity (Homo sapiens): inactive
Activity (HepG2 [3]): Non-toxic

CC(C)c1ccc2c(c1)CC[C@H]1[C@](C)(CNC(=O)[C@@H](C)c3ccccc3)CCC[C@]21C
Activity (MDA-MB-231 [1]): inactive
Activity (HEK293 [2]): Non-toxic
Activity (MCF7): inactive
Activity (Homo sapiens): inactive
Activity (HepG2 [3]): Non-toxic

CC(C)c1ccc2c(c1)CC[C@H]1[C@](C)(CNC(=O)c3ccc(-c4ccccc4)cc3)CCC[C@]21C
Activity (MDA-MB-231 [1]): inactive
Activity (HEK293 [2]): Non-toxic
Activity (MCF7): inactive
Activity (Homo sapiens): inactive
Activity (HepG2 [3]): Non-toxic

CC(C)c1ccc2c(c1)CC[C@H]1[C@](C)(CNS(=O)(=O)c3cc(F)c(F)c(F)c3)CCC[C@]21C
Activity (MDA-MB-231 [4]): Active

CC(C)c1ccc2c(c1)CC[C@H]1[C@](C)(CNC(=O)C3CCCC3)CCC[C@]21C
Activity (MDA-MB-231 [1]): inactive
Activity (HEK293 [2]): Non-toxic
Activity (MCF7): inactive
Activity (Homo sapiens): inactive
Activity (HepG2 [3]): Non-toxic
